Measurements reported in ChEMBL document CHEMBL4715768, “Conjugation of N-acylhydrazone and 1,2,4-oxadiazole leads to the identification of active antimalarial agents” (Bioorg Med Chem, 2016).
The source made the active and inactive calls. The rule behind the calls is not given here.

Columns and labels:
Plasmodium falciparum [1] = experiment: Antimalarial activity against chloroquine-resistant blood stage Plasmodium falciparum W2 infected in human erythrocytes assessed as parasite growth inhibition at 10 ug/ml incubated for 24 hrs followed by [3H]-hypoxanthine addition and further incubated for 24 hrs followed by cooling and measured after 24 hrs by beta radiation counter analysis relative to control; assay type: functional; conditions: W2, Erythrocyte, time 72 hrs
In short: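 P. falciparum W2 grown in human O+ erythrocytes in RPMI 1640 with 10% human plasma, at 1% parasitemia and 2.5% hematocrit. Compounds diluted with 4% DMSO and medium, tested in triplicate. [3H]-hypoxanthine incorporation read; inhibition calculated against untreated parasites.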

Plasmodium berghei [2] = experiment: Antimalarial activity against Plasmodium berghei NK65 infected in Swiss mouse assessed as decrease in parasitemia at 100 mg/kg, ip qd administered via gavage for 4 consecutive days and measured up to 8 days by optical microscopy analysis; assay type: functional, organism-based; conditions: time day <=8
In short: (§1)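 Adult Swiss mice (4-6 weeks, n=5/group) inoculated i.p. with 10⁶ P. berghei NK65-infected red cells. Dosing began 1 h post-infection, once daily for 4 consecutive days by oral gavage or i.p. Vehicle was DMSO 20% in saline. Tail blood smears were taken on days 4–8, methanol-fixed, panoptic-stained and read by light microscopy. Inhibition = [(C−T)/C]×100 versus vehicle controls. Means ± SEM.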

Hemozoin [3] = experiment: Potency index, ratio of chloroquine IC50 to test compound IC50 for inhibition of beta-hematin formation measured after 24 hrs by spectrophotometry analysis
In short: (§2)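 Haemin (0.5 mg/mL in 0.2 M NaOH) was mixed with 3 M sodium acetate, 17.4 M acetic acid and compound, tested at up to 2.5 mM. Incubation was 24 h at 37 °C. Pellets were washed with DMSO twice and water, dissolved in 0.1 M NaOH, and read at 405 nm. Inhibition was taken against a no-compound control, at least twice in triplicate. Chloroquine was the positive control. CQ index = IC50 CQ / IC50 compound.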

Hemozoin [4] = experiment: Inhibition of beta-hematin formation measured after 24 hrs by spectrophotometry analysis; in short: as §2
[5] = Hemolytic activity in human erythrocytes measured after 1 hr by microtiter plate method; assay type: ADME, cell-based, Erythrocyte; conditions: read-out: CC50
In short: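 Fresh human O⁺ erythrocytes were washed three times in PBS and used at 1% hematocrit. Compounds dissolved in PBS were added in triplicate and incubated 1 h; saponin 1% v/v served as the full-lysis control. After centrifugation, haemoglobin released into the supernatant was read at 540 nm and hemolysis CC50 derived.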

Plasmodium berghei [6] = experiment: Antimalarial activity against Plasmodium berghei NK65 infected in Swiss mouse assessed as decrease in parasitemia at 100 mg/kg, po qd administered via gavage for 4 consecutive days and measured up to 8 days by optical microscopy analysis; assay type: functional, organism-based; conditions: time day <=8; in short: as §1
[7] = Cytotoxicity against human HepG2 cells assessed as reduction in cell growth measured after 72 hrs by alamar blue assay; assay type: cell-based
In short: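 HepG2 cells in phenol red-free RPMI-1640 with 10% FBS were seeded at 10⁴ cells/well. After 24 h they were exposed to five concentrations in triplicate for 72 h at 37 °C, 5% CO₂. AlamarBlue (20%) was added for 24 h, and absorbance was read at 570/600 nm. CC50 came from non-linear regression, two independent experiments. Gentian violet served as the cytotoxic control.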

Plasmodium berghei [8] = experiment: Antimalarial activity against Plasmodium berghei NK65 infected in Swiss mouse assessed as increase in mouse survival at 100 mg/kg, po qd administered via gavage for 4 consecutive days and […] relative to control; assay type: functional, organism-based
In short: (§3)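 Swiss mice (n=5/group) infected i.p. with 10⁶ P. berghei NK65 red cells, then treated 1 h later, once daily for 4 days, orally by gavage or i.p. Vehicle was DMSO in saline. Survival was followed to 30 days post-infection and compared with vehicle by Mantel-Cox test. One experiment of two replicates.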

[9] = Selectivity index, ratio of CC50 for human HepG2 cells assessed as cell growth inhibition measured after 72 hrs by alamar blue assay to IC50 for chloroquine-resistant blood stage Plasmodium falciparum W2 infected in human erythrocytes assessed as parasite growth inhibition incubated for 24 hrs followed by [3H]-hypoxanthine addition and further incubated for 24 hrs followed by cooling and measured after 24 hrs by beta radiation counter analysis; assay type: toxicity, cell-based; conditions: read-out: Ratio CC50/IC50
Plasmodium falciparum [10] = experiment: Antimalarial activity against chloroquine-resistant blood stage Plasmodium falciparum W2 infected in human erythrocytes assessed as parasite growth inhibition incubated for 24 hrs followed by [3H]-hypoxanthine addition and further incubated for 24 hrs followed by cooling and measured after 24 hrs by beta radiation counter analysis; assay type: functional, organism-based; conditions: W2, Erythrocyte
In short: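 W2 P. falciparum cultured in O+ human erythrocytes in RPMI 1640 plus 10% human plasma, at 1% parasitemia and 2.5% hematocrit. At least five compound concentrations, each in triplicate. Growth measured as [3H]-hypoxanthine uptake relative to untreated parasites. IC50 derived from two independent experiments.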

Plasmodium berghei [11] = experiment: Antimalarial activity against Plasmodium berghei NK65 infected in Swiss mouse assessed as decrease in parasitemia at 25 to 50 mg/kg, ip qd administered via gavage for 4 consecutive days and measured up to 8 days by optical microscopy analysis; assay type: functional, organism-based; conditions: dose 25-50 mg/kg, time day <=8; in short: as §1
Plasmodium berghei [12] = experiment: Antimalarial activity against Plasmodium berghei NK65 infected in Swiss mouse assessed as effect on mouse survival at 25 to 50 mg/kg, ip qd administered via gavage for 4 consecutive days and […] by optical microscopy analysis; assay type: functional, organism-based; conditions: dose 25-50 mg/kg; in short: as §3
Plasmodium berghei [13] = experiment: Antimalarial activity against Plasmodium berghei NK65 infected in Swiss mouse assessed as decrease in parasitemia at 50 mg/kg, po qd administered via gavage for 4 consecutive days and measured up to 8 days by optical microscopy analysis; assay type: functional, organism-based; conditions: time day <=8; in short: as §1
Plasmodium berghei [14] = experiment: Antimalarial activity against Plasmodium berghei NK65 infected in Swiss mouse assessed as increase in mouse survival at 50 mg/kg, po qd administered via gavage for 4 consecutive days and […] relative to control; assay type: functional
In short: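 Swiss mice, 4–6 weeks, n=5 per group, infected i.p. with 10⁶ P. berghei NK65-infected red cells. Treated once daily for 4 consecutive days starting 1 h post-infection, dosed by oral gavage in 20% DMSO. Vehicle controls received DMSO in saline. Survival followed up to 30 days; Mantel-Cox test. One experiment of two replicates.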

## O=C(N/N=C/c1ccc2c(c1)OCO2)c1nc(-c2ccc([N+](=O)[O-])cc2)no1
Plasmodium falciparum [1]
  inhibition at 10 µg/mL: 33.9%

## COc1cc(/C=N/NC(=O)c2nc(-c3ccc(C)cc3)no2)ccc1O
Plasmodium berghei [2]
  Activity: inactive
Hemozoin [3]
  Ratio IC50: 1.3
Plasmodium falciparum [1]
  inhibition at 10 µg/mL: 61.1%
Hemozoin [4]
  IC50: 600 µM
[5]
  HC50 at 1 h: > 100 µg/mL
Plasmodium berghei [6]
  Activity: inactive
[7]
  CC50 at 72 h: 46.6 µM
Plasmodium berghei [8]
  Activity: inactive
[9]
  selectivity ratio at 72 h: 388
Plasmodium falciparum [10]
  IC50: 0.12 µM

## O=C(N/N=C/C=C/c1ccccc1)c1nc(-c2ccc(F)cc2)no1
Plasmodium falciparum [1]
  inhibition at 10 µg/mL: 34.3%

## O=C(N/N=C/C=C/c1ccccc1)c1nc(-c2ccccc2)no1
Plasmodium falciparum [1]
  inhibition at 10 µg/mL: 51%

## O[C@@H](c1cc(C(F)(F)F)nc2c(C(F)(F)F)cccc12)[C@H]1CCCCN1 [(S,R)-MEFLOQUINE]
Plasmodium falciparum [1]
  inhibition at 10 µg/mL: 100%
[7]
  CC50 at 72 h: 11.8 µM
[9]
  selectivity ratio at 72 h: 295
Plasmodium falciparum [10]
  IC50: 0.04 µM

## O=C(N/N=C/C=C/c1ccccc1)c1nc(-c2ccc([N+](=O)[O-])cc2)no1
Plasmodium falciparum [1]
  inhibition at 10 µg/mL: 25.7%

## COc1ccc(-c2noc(C(=O)N/N=C/c3ccc(O)c(OC)c3)n2)cc1
Plasmodium falciparum [1]
  inhibition at 10 µg/mL: 42.2%

## Cc1ccc(-c2noc(C(=O)N/N=C/C=C/c3ccccc3)n2)cc1
Plasmodium falciparum [1]
  inhibition at 10 µg/mL: 52.7%

## O=C(N/N=C/c1ccc2c(c1)OCO2)c1nc(-c2ccccc2)no1
Plasmodium falciparum [1]
  inhibition at 10 µg/mL: 27.5%

## COc1cc(/C=N/NC(=O)c2nc(-c3ccc(O)cc3)no2)ccc1O
Plasmodium falciparum [1]
  inhibition at 10 µg/mL: 58.8%
Hemozoin [4]
  IC50: > 2000 µM
[5]
  HC50 at 1 h: > 100 µg/mL
[7]
  CC50 at 72 h: > 200 µM
Plasmodium falciparum [10]
  IC50: 1.9 µM

## COc1ccc(-c2noc(C(=O)N/N=C/c3ccc4c(c3)OCO4)n2)cc1
Plasmodium falciparum [1]
  inhibition at 10 µg/mL: 27.5%

## O=C(N/N=C/C=C/c1ccccc1)c1nc(-c2ccc(O)cc2)no1
Plasmodium falciparum [1]
  inhibition at 10 µg/mL: 39.1%

## O=C(N/N=C/c1ccc2c(c1)OCO2)c1nc(-c2ccc(Br)cc2)no1
Plasmodium falciparum [1]
  inhibition at 10 µg/mL: 45.3%

## O=C(N/N=C/C=C/c1ccccc1)c1nc(-c2ccc(Cl)cc2)no1
Plasmodium falciparum [1]
  inhibition at 10 µg/mL: 28.8%

## COc1ccc(-c2noc(C(=O)N/N=C/C=C/c3ccccc3)n2)cc1
Plasmodium falciparum [1]
  inhibition at 10 µg/mL: 26.1%

## COc1cc(/C=N/NC(=O)c2nc(-c3ccc(Br)cc3)no2)ccc1O
Plasmodium berghei [2]
  Activity: inactive
Hemozoin [3]
  Ratio IC50: 0.8
Plasmodium falciparum [1]
  inhibition at 10 µg/mL: 71.1%
Hemozoin [4]
  IC50: 900 µM
[5]
  HC50 at 1 h: 33 µg/mL
Plasmodium berghei [6]
  Activity: inactive
[7]
  CC50 at 72 h: 16.9 µM
Plasmodium berghei [8]
  Activity: inactive
[9]
  selectivity ratio at 72 h: 241
Plasmodium falciparum [10]
  IC50: 0.07 µM

## O=C(N/N=C/c1ccc2c(c1)OCO2)c1nc(-c2ccc(Cl)cc2)no1
Plasmodium falciparum [1]
  inhibition at 10 µg/mL: 53%

## COc1cc(/C=N/NC(=O)c2nc(-c3ccccc3)no2)ccc1O
Plasmodium falciparum [1]
  inhibition at 10 µg/mL: 55.4%

## COc1cc(/C=N/NC(=O)c2nc(-c3ccc([N+](=O)[O-])cc3)no2)ccc1O
Plasmodium falciparum [1]
  inhibition at 10 µg/mL: 68.7%
Hemozoin [4]
  IC50: > 2000 µM
[5]
  HC50 at 1 h: > 100 µg/mL
Plasmodium berghei [11]
  Activity: Active
[7]
  CC50 at 72 h: 14.8 µM
[9]
  selectivity ratio at 72 h: 74
Plasmodium berghei [12]
  Activity: inactive
Plasmodium falciparum [10]
  IC50: 0.2 µM

## COc1cc(/C=N/NC(=O)c2nc(-c3ccc(Cl)cc3)no2)ccc1O
Plasmodium falciparum [1]
  inhibition at 10 µg/mL: 37%

## COc1cc(/C=N/NC(=O)c2nc(-c3ccc(F)cc3)no2)ccc1O
Plasmodium falciparum [1]
  inhibition at 10 µg/mL: 24.7%

## O=C(N/N=C/c1ccc2c(c1)OCO2)c1nc(-c2ccc(F)cc2)no1
Plasmodium falciparum [1]
  inhibition at 10 µg/mL: 31.6%

## Cc1ccc(-c2noc(C(=O)N/N=C/c3ccc4c(c3)OCO4)n2)cc1
Plasmodium falciparum [1]
  inhibition at 10 µg/mL: 21.9%

## CCN(CC)CCCC(C)Nc1ccnc2cc(Cl)ccc12 (stereo unspecified) [CHLOROQUINE]
Hemozoin [4]
  IC50: 800 µM
Plasmodium berghei [13]
  Activity: Active
[5]
  HC50 at 1 h: > 100 µg/mL
Plasmodium berghei [14]
  Activity: 100%

## O=C(N/N=C/C=C/c1ccccc1)c1nc(-c2ccc(Br)cc2)no1
Plasmodium falciparum [1]
  inhibition at 10 µg/mL: 58.8%

## O=C(N/N=C/c1ccc2c(c1)OCO2)c1nc(-c2ccc(O)cc2)no1
Hemozoin [3]
  Ratio IC50: 1
Plasmodium falciparum [1]
  inhibition at 10 µg/mL: 71.9%
Hemozoin [4]
  IC50: 800 µM
[5]
  HC50 at 1 h: > 100 µg/mL
[7]
  CC50 at 72 h: > 200 µM
Plasmodium falciparum [10]
  IC50: 1.5 µM
